Counter-ions that a name gives are not always drawn.
Columns and labels:
[1] = Cytotoxicity against human HCT15 cells after 48 hrs by CCK8 assay; assay type: functional, cell-based; conditions: HCT-15, 48 h
How it was run: (§1)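 IC50 values are reported in micromolar. Adriamycin, etoposide and camptothecin served as positive controls.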

[2] = Cytotoxicity against human DU145 cells after 48 hrs by CCK8 assay; conditions: DU-145, 48 h
[3] = test system: HeLa; assay: Cytotoxicity against human HeLa cells after 48 hrs by CCK8 assay; assay type: functional, cell-based; how it was run: as §1

## COc1cccc2c1C(=O)c1c(O)c3c(c(O)c1C2=O)C[C@@](O)(C(=O)CO)C[C@@H]3O[C@H]1C[C@H](N)[C@H](O)[C@H](C)O1 [DOXORUBICIN HYDROCHLORIDE]
[1]
  IC50: 1230 nM

## COc1cc([C@@H]2c3cc4c(cc3[C@@H](O[C@@H]3O[C@@H]5CO[C@@H](C)O[C@H]5[C@H](O)[C@H]3O)[C@H]3COC(=O)[C@H]23)OCO4)cc(OC)c1O [ETOPOSIDE]
[2]
  IC50: 2090 nM
[1]
  IC50: 18900 nM

## CC[C@@]1(O)C(=O)OCc2c1cc1n(c2=O)Cc2cc3ccccc3nc2-1 [CAMPTOTHECIN]
[3]
  IC50: 180 nM
[2]
  IC50: 20 nM
[1]
  IC50: 2820 nM

— ChEMBL document CHEMBL3779827, “A new series of 2-phenol-4-aryl-6-chlorophenyl pyridine derivatives as dual topoisomerase I/II inhibitors: Synthesis, biological evaluation and 3D-QSAR study” (Eur J Med Chem, 2016)
